# Hits are enriched below; roughly 1.8% of the tested compounds scored in any of these assays.
# MC4R ag barr – MC4R agonists recruiting beta-arrestin, primary screen, cell-based, luminescence, agonist arm of biased-ligand search; 360,000 compounds, 0.98% hits; U2OS MC4R beta-arrestin complementation; percent of melanotan II response, DMSO zero; activation, % at 8.9 µM; Melanocortin receptor 4 (Homo sapiens), P32245; AID 540308, 2011;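 active = activation above a per-plate cutoff, the mean activation of sample wells on that plate plus 3 SD, cut at about 8% in these data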
# Target sequence (P32245 whole entry, looked up): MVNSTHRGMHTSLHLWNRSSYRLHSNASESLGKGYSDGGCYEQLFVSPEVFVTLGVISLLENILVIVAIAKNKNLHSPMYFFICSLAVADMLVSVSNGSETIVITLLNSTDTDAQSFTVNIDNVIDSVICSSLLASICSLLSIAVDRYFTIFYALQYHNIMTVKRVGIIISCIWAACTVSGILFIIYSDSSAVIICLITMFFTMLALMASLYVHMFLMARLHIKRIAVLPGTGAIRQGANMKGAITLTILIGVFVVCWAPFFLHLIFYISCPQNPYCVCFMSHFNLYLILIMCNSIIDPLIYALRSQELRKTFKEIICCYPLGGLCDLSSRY
# MC4R antag cAMP – MC4R antagonists of cAMP signaling, primary screen, cell-based, TR-FRET, antagonist arm of biased-ligand search. 360,000 compounds, 0.48% hits. Melanocortin receptor 4 (Homo sapiens), P32245. inhibition, % at 6.5 µM. MC4R-expressing cells, MTII-stimulated cAMP, LANCE TR-FRET;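 active = inhibition above its plate's cutoff, the mean of tested wells on that plate plus 3 SD, cut at about 29% in these data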
#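 Assay system: human MC4R-expressing U2OS cells; reagent: Melanotan II stimulation of cells; dosing: 6.5 µM single dose; timing: compound 30 min, challenge 1 h, detection 1 h; signal: TR-FRET cAMP assay; replicates: one well per compound, no replicates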
# AI-2 QS mod – Vibrio harveyi AI-2 quorum sensing modulators, primary screen, JMH597 strain, luminescence/OD600 ratio; 300,000 compounds, 0.4% hits; Vibrio harveyi JMH597 AI-2 luminescence/OD600 ratio, 9 h; active compounds read low; strain lacks LuxN and CqsS sensors; 0 = neutral-control median; activity change, % at 7.5 µM; in the data active = activity change below about -75%, passing the limit was not always enough; inconclusive = no clear call, values can overlap the other calls;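 also: luminescence divided by OD600 gain over 9 h not by final OD600 alone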
# NTR1 ag – agonists of human NTR1, primary screen, imaging, U2OS cells, beta-arrestin-GFP, high content; Neurotensin receptor type 1 (Homo sapiens), P30989; NTR1-U2OS beta-arrestin-GFP spot imaging, agonist mode; activation, % at 20 µM; 330,000 compounds, 0.17% hits;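 active = activation at or above 40% of the spot to cytoplasm intensity ratio, with at least 20 cells analyzed; inconclusive = wells under 20 cells, flagged as cytotoxic or low count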
# Hits are given with their value; - = inactive; ? = inconclusive; . = no result shown.
SMILES,MC4R ag barr,MC4R antag cAMP,AI-2 QS mod,NTR1 ag
CCOC(=O)c1csc(N/N=C2\CCCc3ccccc32)n1,-,-,-,42
COc1ccc(N(C)C(=O)c2sc(Cl)nc2C)cc1,-,-,-,-
COc1ccc(-c2nnc3sc(COc4ccc(C)cc4)nn23)cc1,-,28.7,-,-
C=C(C)COc1ccc(-c2[nH]ncc2Oc2ccccc2OC)c(O)c1,8.9,-,-,-
O=C(Nc1ccccc1-c1ccccc1)c1cccc(C(F)(F)F)c1,-,-,-,-
Cc1nn(Cc2ccccc2Cl)c(C)c1NC(=O)c1cc(-c2ccc(F)cc2)on1,8.9,-,-,-
Cc1ccc(CNc2oc(COc3ccccc3Cl)nc2C#N)cc1,9.5,-,-,-
CCCN1C(=O)C(=O)c2cc(Cl)ccc21,-,-,.,-
Cc1ccccc1-c1csc(C(O)(c2ccccc2)C(F)(F)F)n1 (stereo not given),-,-,.,.
c1ccc(Cn2c(-c3ccccc3)nc3nc4ccccc4nc32)cc1,9.3,-,-,-
N=c1c[n+](N2CCOCC2)[n-]o1,-,31,-,-
O=C1CCCC(O)=C1Sc1cc(Cl)c(Cl)cc1Cl,-,-,-,-
CC(C)[C@@H](C(=O)N[C@@H](C(=O)O)c1ccccc1)N1C(=O)N2CCc3c([nH]c4ccccc34)[C@@]2(C)C1=O,-,-,-,-
O=C(NCCCN1CCOCC1)c1ccc(/C=C2\Oc3ccccc3N(Cc3ccccc3F)C2=O)cc1,8.9,-,-,-
O=C(N/N=C/c1c[nH]c2ccccc12)c1cc(-c2ccc3ccccc3c2)n[nH]1,-,-,-79,-
O=C(Cn1cc([N+](=O)[O-])ccc1=O)NCC(=O)Nc1ccc(F)c(F)c1F,-,-,.,-
Cc1cc(C(=O)CCC(=O)NCC(=O)Nc2c(C)cccc2C)c(C)s1,-,-,.,-
O=C(O)c1ccc(NC(=O)c2ccccc2NC(=O)c2cccc(Br)c2)cc1,-,-,-,-
O=C1C=CC(=O)N1c1ccc(OC(F)F)cc1,-,37,.,.
CC1CCN(S(=O)(=O)c2ccc(C(C)C)cc2)CC1,-,-,-88.4,-
O=C(CCSc1ccc(Br)cc1)c1ccc(O)cc1,-,-,-77,-
COC(=O)CCc1sc(NC2CCCCC2)nc1-c1ccc(OC)cc1,-,-,-,-
Cc1ccccc1NC(=O)C(=O)c1cn(C)c2ccccc12,12.4,-,?,-
COc1ccc(S(=O)(=O)Nc2c(O)ccc3ccccc23)cc1OC,-,-,-,-
COc1cccc(C(=O)O/N=C(\N)Cc2ccc(Cl)cc2)c1,-,-,-92,-
SMILES,MC4R ag barr,MC4R antag cAMP,AI-2 QS mod,NTR1 ag
COC(=O)C1=C(C(=O)OC)SC2(S1)C(C(=O)OC)=C(C(=O)OC)SC1=C2c2cc(C)ccc2NC1(C)C,-,53,-,-
Cc1cc(NC(=O)c2ccc(COc3ccc(Cl)c(C)c3)o2)no1,9.4,-,-,-
O=C(CSc1ccccc1)Nc1ccc(-c2nc3ccccc3[nH]2)cc1,11,-,-,-
Cc1ccc(C(=O)N/C(=C\c2ccccc2)C(=O)NCCN2CCOCC2)cc1,-,-,-,-
N#Cc1nc(-c2cccs2)oc1NCc1ccccc1,-,-,-91,-
CCOc1ccccc1NC(=O)CN(C)S(=O)(=O)c1ccc2[nH]c(=O)oc2c1,-,-,-,-
CCc1ccc(NCc2nc(-c3ccccc3)no2)cc1,-,-,-96,-
Clc1ccc(OCc2nn3c(-c4ccccc4)nnc3s2)c(Cl)c1,8.9,-,-,-
COc1ccc(/C=C\C(=O)O[C@@H]2C(O)C(O[C@@H]3OC(C)[C@H](O[C@@H]4OCC(O[C@H]5O[C@H](CO)[C@@H](O)C(O)C5O)C(O)C4O)C(O)C3O)[C@H](OC(=O)[C@]34CCC(C)(C)C[C@@H]3C3=CCC5[C@@]6(C)CC(O)C(O[C@@H]7OC(CO)C(O)[C@H](O)[C@H]7O)[C@@](C)(C(=O)O)C6CC[C@@]5(C)[C@]3(CO)CC4)O[C@H]2C)cc1 (stereo not given in full),-,66,.,-
CCCCNC(=O)c1ccc(/C=C2\Oc3ccccc3N(C)C2=O)cc1,9.2,-,-,-
COc1ccc(-c2c(C)nc(N)nc2-c2ccc(OCc3ccc(C)cc3)cc2O)cc1OC,9.6,-,-,-
O=C(CCC(=O)N(CC(=O)NC1CCCC1)c1cccc(F)c1)Nc1nccs1,-,-,-,-
Cc1ccc(C(=O)OC(C(=O)Nc2ccc(Cl)cc2C(F)(F)F)c2ccccc2)cc1 (stereo not given),9.5,-,-,-
O=C(Nc1ccc(N=Nc2ccccc2)cc1)c1ccccc1Cl,9.5,-,-,-
COc1ccc(-c2cc(C(=O)Nc3ccccc3SC)no2)cc1,-,-,-,-
O=C(NCCOc1ccccc1F)C1CC(=O)N(Cc2ccccc2)C1 (stereo not given),-,-,.,-

# Screening results deposited in PubChem by several laboratories.
